Results collected from several papers.
Protocols differ between the studies behind these lines.
ABL1 T315I phosphorylated: Tyrosine-protein kinase ABL1, phosphorylated (ABL1, Homo sapiens, UniProt P00519, T315I)
ABL1 Q252H non-phosphorylated: Tyrosine-protein kinase ABL1, non-phosphorylated (ABL1, Homo sapiens, UniProt P00519, Q252H)
ABL1 phosphorylated: Tyrosine-protein kinase ABL1, phosphorylated (ABL1, Homo sapiens, UniProt P00519)
ABL1 F317I: Tyrosine-protein kinase ABL1 (ABL1, Homo sapiens, UniProt P00519, F317I)
ABL1 non-phosphorylated: Tyrosine-protein kinase ABL1, non-phosphorylated (ABL1, Homo sapiens, UniProt P00519)
ABL1 F317L phosphorylated: Tyrosine-protein kinase ABL1, phosphorylated (ABL1, Homo sapiens, UniProt P00519, F317L)
ABL1 E255K phosphorylated: Tyrosine-protein kinase ABL1, phosphorylated (ABL1, Homo sapiens, UniProt P00519, E255K)

Compound | target | observed | technique | concentration | remaining binding [%]
O=C(c1ccc(Nc2ncc(Cl)c(-c3cc4ccccc4s3)n2)cc1)N1CCC(N2CCCC2)CC1 | Tyrosine-protein kinase ABL1, non-phosphorylated (ABL1, Homo sapiens, UniProt P00519, T315I) | binding | competition with immobilised ligand | 1 µM | 0.9
C[C@H]1CCN(c2nccc(-c3cnn4ncccc34)n2)C1 | Tyrosine-protein kinase ABL1 (ABL1, Homo sapiens, UniProt P00519, T315I) | binding |  | 1 µM | 82
O=C(NCCCN1CCOCC1)c1ccc(Nc2nccc(-c3cc4ccccc4s3)n2)cc1 | ABL1 T315I phosphorylated | binding | competition with immobilised ligand | 1 µM | 41
O=C(O)[C@H]1[C@H](Cn2nnc3ccccc3c2=O)CC[C@@H]1C(=O)c1ccc(OCCC2CCOCC2)cc1 | Tyrosine-protein kinase ABL1, phosphorylated (ABL1, Homo sapiens, UniProt P00519, F317I) | binding |  | 1 µM | 100
c1cnn2ncc(-c3ccnc(N4CCC45COC5)n3)c2c1 | Tyrosine-protein kinase ABL1 (ABL1, Homo sapiens, UniProt P00519, H396P) | binding |  | 1 µM | 66
Cn1nc(C(F)(F)F)cc1-c1cnc(N2CCc3cc(S(=O)(=O)Nc4c(F)cc(Cl)cc4F)cc(N4CCCC4=O)c32)nc1 | ABL1 T315I phosphorylated | cell-free assay | competition with immobilised ligand | 1 µM | 82
F[C@@H]1CCN(c2nccc(-c3cnn4ncccc34)n2)C1 | Tyrosine-protein kinase ABL1 (ABL1, Homo sapiens, UniProt P00519, F317L) | binding |  | 1 µM | 100
C=CC(=O)N1CCC(C(=O)NCC(=O)N2CCN(c3nc(-c4cnc(N)nc4C(F)F)nc(N4CCOCC4)n3)CC2)CC1 | ABL1 Q252H non-phosphorylated | binding | competition with immobilised ligand | 1 µM | 94
C[C@@H](c1ccc(-n2cnc3c(N)ncnc32)cc1)N1CCc2nn(C)c(Cc3ccccc3)c2C1=O | ABL1 T315I phosphorylated | binding | competition with immobilised ligand | 0.1 µM | 78
O=C(NCC1CCOCC1)c1n[nH]cc1NC(=O)c1c(F)cccc1F | Tyrosine-protein kinase ABL1, phosphorylated (ABL1, Homo sapiens, UniProt P00519, M351T) | binding | competition with immobilised ligand | 1 µM | 91
O=C(NCc1ncc(C(F)(F)F)cc1Cl)c1ccc2c(c1)C1(CCS(=O)(=O)CC1)[C@H](C1CC1)N2S(=O)(=O)c1ccc(F)cc1 | ABL1 phosphorylated | cell-free assay | competition with immobilised ligand | 1 µM | 71
Nc1ncc2c(n1)-c1c([nH]c3ccc(C#CC4CC4)cc13)CCCC2 | Tyrosine-protein kinase ABL1, phosphorylated (ABL1, Homo sapiens, UniProt P00519, Y253F) | binding | competition with immobilised ligand | 1 µM | 95
CN(c1nccc(-c2cnn3ncccc23)n1)C1CC1 | ABL1 F317I | binding |  | 1 µM | 100
c1cncc(-c2cccc(Nc3nccc(NC4CCCCC4)n3)c2)c1 | ABL1 T315I phosphorylated | binding | competition with immobilised ligand | 10 µM | 73
CC(C)(C)c1ccc(-c2nc(CBr)nn2-c2cccc(O)c2)cc1 | ABL1 phosphorylated | cell-free assay | competition with immobilised ligand | 10 µM | 85
CN(C)c1nccc(-c2cnc3ncccn23)n1 | Tyrosine-protein kinase ABL1 (ABL1, Homo sapiens, UniProt P00519, Q252H) | binding |  | 1 µM | 72
COc1cnc(Nc2cccc(S(N)(=O)=O)c2)nc1N1CCN(c2ccccc2)C(=O)C1 | ABL1 non-phosphorylated | binding | competition with immobilised ligand | 1 µM | 77
O=C(c1ccc(Nc2nccc(-c3cc4ccccc4s3)n2)cc1)N1CCC(N2CCCC2)CC1 | ABL1 F317L phosphorylated | binding | competition with immobilised ligand | 1 µM | 100

Compound | target | observed | technique | concentration | remaining binding [%]
CN(C)c1ncnc(-c2ccc3nc(Nc4cc(CN5CCN(C(=O)CC(F)(F)F)CC5)ccn4)[nH]c3c2)c1Cl | ABL1 E255K phosphorylated | binding | competition with immobilised ligand | 1 µM | 49
COc1ncc2cc3ccccc3nc2c1C#N | Tyrosine-protein kinase ABL1, non-phosphorylated (ABL1, Homo sapiens, UniProt P00519, H396P) | cell-free assay | competition with immobilised ligand | 5 µM | 100
O=C(NS(=O)(=O)c1ccc(NCC2CCOCC2)c([N+](=O)[O-])c1)c1ccc(N2CCN(Cc3ccc(C(F)(F)F)cc3-c3ccc(Cl)cc3)CC2)cc1Oc1cnc2[nH]ccc2c1 | Tyrosine-protein kinase ABL1, phosphorylated (ABL1, Homo sapiens, UniProt P00519, H396P) | cell-free assay | competition with immobilised ligand | 1 µM | 92
CNC(=O)[C@@H]1CC[C@@H](n2c(-c3ccc4cnccc4c3)nc3ccc(C(=O)NCc4cccc(C(N)=O)c4)cc32)C1 | ABL1 phosphorylated | binding | competition with immobilised ligand | 1 µM | 90
COc1ccnn2ncc(-c3ccnc(N(C)C)n3)c12 | ABL1 F317I | binding |  | 1 µM | 82
Cc1cnc(Nc2ccc(C(=O)N3CCC(N4CCCC4)CC3)cc2)nc1-c1cc2ccccc2s1 | Tyrosine-protein kinase ABL1, non-phosphorylated (ABL1, Homo sapiens, UniProt P00519, F317L) | binding | competition with immobilised ligand | 1 µM | 59
CN(C)c1nccc(-c2cnn3ncccc23)n1 | ABL1 non-phosphorylated | binding | competition with immobilised ligand | 1 µM | 98
CCN1CCN(Cc2ccc(C(=O)Nc3ccc(C)c(Oc4ccc5c(c4)CC(=O)N5)c3)cc2C(F)(F)F)CC1 | ABL1 F317L phosphorylated | binding | competition with immobilised ligand | 1 µM | 9.6
O=C(NCCCN1CCOCC1)c1ccc(Nc2ncc(Cl)c(-c3ccc(Cl)s3)n2)cc1 | ABL1 Q252H non-phosphorylated | binding | competition with immobilised ligand | 1 µM | 11
COc1cnc(Nc2cccc(S(N)(=O)=O)c2)nc1N1CCN(c2ccccc2)CC1 | ABL1 non-phosphorylated | binding | competition with immobilised ligand | 1 µM | 70
O=C(Nc1c[nH]nc1C(=O)NC1CCNCC1)c1cc(F)cc(F)c1 | Tyrosine-protein kinase ABL1, non-phosphorylated (ABL1, Homo sapiens, UniProt P00519, F317I) | binding | competition with immobilised ligand | 1 µM | 100
N#Cc1ccc(Nc2ccc3[nH]c(=O)[nH]c3c2)c(Cl)c1 | ABL1 T315I phosphorylated | cell-free assay | competition with immobilised ligand | 1 µM | 93
O=C(c1ccc(Nc2ncc(Cl)c(-c3ccc(Cl)s3)n2)cc1)N1CCC(N2CCCC2)CC1 | ABL1 Q252H non-phosphorylated | binding | competition with immobilised ligand | 1 µM | 1
CO[C@H]1CC[C@H](CNc2ccc(S(=O)(=O)NC(=O)c3ccc(N4CCN(CC5=C(c6ccc(Cl)cc6)CC(C)(C)CC5)CC4)cc3Oc3cnc4[nH]ccc4c3)cc2[N+](=O)[O-])CC1 | ABL1 E255K phosphorylated | binding | competition with immobilised ligand | 1 µM | 74
CN1CCN(c2ccc(Nc3nccc(-c4ccccc4)n3)cc2C(F)(F)F)CC1 | Tyrosine-protein kinase ABL1 (ABL1, Homo sapiens, UniProt P00519, M351T) | binding |  | 10 µM | 15
N#Cc1ccccc1CSc1nnc2c(n1)[nH]c1ccccc12 | ABL1 phosphorylated | binding | competition with immobilised ligand | 10 µM | 94
CCOCCn1cc(C(=O)Nc2ccc(-n3nc(-c4cccnc4)cc3C(F)(F)F)cn2)ccc1=O | Tyrosine-protein kinase ABL1, phosphorylated (ABL1, Homo sapiens, UniProt P00519, Q252H) | cell-free assay | competition with immobilised ligand | 1 µM | 73
N[C@@H]1CCN(c2nccc(-c3cnn4ncccc34)n2)C1 | ABL1 F317I | binding |  | 1 µM | 100
